Data published in ChEMBL document CHEMBL3243986, “Synthesis and analgetic activity of some 5-aryl-2azabicyclo[3.2.1]octanes” (J Med Chem, 1978).
Activity calls are given as the source filed them.

Experiments:
Mus musculus [1] = assay: Analgesic activity in sc dosed CD-1 mouse assessed as delay in response to noxious heat stimuli measured after 15 to 60 mins post dosing by D'Amour-Smith tail-flick method; assay type: functional; conditions: CD-1, Tail
Outline: (§1)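 Male CD-1 mice, ten per group, held in a plexiglass restrainer; an intense light beam served as the noxious heat stimulus, and tail-flick latency was recorded automatically. Two baseline readings were taken, unstable animals were excluded, and a cutoff was set. Dosing was sc, with vehicle at 10 mL/kg. Tests ran at 15, 30, 45 and 60 min, then at the peak time for at least three doses. Response past cutoff counted as analgesia; ED50 by linear regression.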

Mus musculus [2] = assay: Inhibition of morphine-induced mania in CD-1 mouse assessed as inhibition of stereotypic activity at 10 mg/kg, sc measured after 15 to 30 mins; assay type: functional; conditions: for inhibition in vivo at 10 mg/kg: CD-1, sc, route subcutaneous
Outline: (§2)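 Male mice, 18–30 g, two pairs per group, dosed randomly. Controls received morphine sulfate 25 mg/kg sc; test groups received morphine plus compound. Animals were watched for 15–30 min for stereotyped increase in motor activity, and blocking of this behaviour was scored positive. For dose range, ED50 by linear regression.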

Mus musculus [3] = assay: Analgesic activity in sc dosed CD-1 mouse assessed as inhibition of phenylquinone-induced writhing administered 15 to 90 mins prior challenge measured 5 mins post challenge; assay type: functional; conditions: CD-1, sc
Outline: (§3)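 Male CD-1 mice, 18–24 g, five per group, dosed 15, 30, 60 or 90 min before phenyl-p-benzoquinone (0.125% in 5% aqueous ethanol); vehicle controls. Writhes were counted over 10 min, starting 5 min after challenge. For dose–response, ten mice per dose were tested at the peak time, with four doses plus control, randomized. Result given as % inhibition of writhes; ED50 by computer linear regression.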

Mus musculus [4] = assay: Inhibition of morphine-induced mania in sc dosed CD-1 mouse assessed as inhibition of stereotypic activity measured after 15 to 30 mins; assay type: functional; outline: as §2
Mus musculus [5] = assay: Analgesic activity in po dosed CD-1 mouse assessed as inhibition of phenylquinone-induced writhing administered 15 to 90 mins prior challenge measured 5 mins post challenge; assay type: functional; conditions: CD-1, po; outline: as §3
Mus musculus [6] = assay: Toxicity in sc dosed CD-1 mouse assessed as physical dependence liability by infusion test; assay type: organism-based; conditions: in vivo
Mus musculus [7] = assay: Analgesic activity in CD-1 mouse assessed as delay in response to noxious heat stimuli at 2 mg/kg, sc measured after 15 to 60 mins post dosing by D'Amour-Smith tail-flick method relative to control; assay type: functional; conditions: route subcutaneous; outline: as §1
Mus musculus [8] = assay: Analgesic activity in CD-1 mouse assessed as delay in response to noxious heat stimuli at 25 mg/kg, sc measured after 15 to 60 mins post dosing by D'Amour-Smith tail-flick method relative to control; assay type: functional; conditions: route subcutaneous; outline: as §1
Mus musculus [9] = assay: Analgesic activity in CD-1 mouse assessed as inhibition of phenylquinone-induced writhing at 10 mg/kg, sc administered 15 to 90 mins prior challenge measured 5 mins post challenge; assay type: functional; conditions: CD-1, sc, route subcutaneous; outline: as §3
Mus musculus [10] = assay: Toxicity in sc dosed CD-1 mouse assessed as overt effects; assay type: organism-based; conditions: in vivo
Mus musculus [11] = assay: Analgesic activity in po dosed CD-1 mouse assessed as delay in response to noxious heat stimuli measured after 15 to 60 mins post dosing by D'Amour-Smith tail-flick method; assay type: functional; conditions: CD-1, Tail

SMILES: Br.Oc1cccc(C23CCC(C2)N(CCc2ccc(Cl)c(Cl)c2)CC3)c1 (racemic)
- ED50 (Mus musculus [1]): 2.73 mg/kg
- inhibition (Mus musculus [2]): inactive
- ED50 (Mus musculus [3]): 0.75 mg/kg

SMILES: Br.Oc1cccc(C23CCC(C2)N(CCc2cccc(Cl)c2)CC3)c1 (racemic)
- ED50 (Mus musculus [1]): 5.46 mg/kg
- inhibition in vivo at 10 mg/kg (Mus musculus [2]): 20%
- ED50 (Mus musculus [3]): 0.46 mg/kg

SMILES: Br.Oc1cccc(C23CCC(C2)N(CCc2ccc(Cl)cc2)CC3)c1 (racemic)
- ED50 (Mus musculus [1]): 7.32 mg/kg
- inhibition in vivo at 10 mg/kg (Mus musculus [2]): 50%
- ED50 (Mus musculus [3]): 0.42 mg/kg

SMILES: Br.Oc1cccc(C23CCC(C2)N(CCc2ccccc2)CC3)c1 (racemic)
- ED50 (Mus musculus [1]): 6.45 mg/kg
- ED50 (Mus musculus [4]; CD-1, sc): 1.06 mg/kg
- ED50 (Mus musculus [5]): 60.9 mg/kg
- Activity (Mus musculus [6]): Non-toxic
- ED50 (Mus musculus [3]): 0.68 mg/kg

SMILES: Br.O=C(CCCN1CCC2(c3cccc(O)c3)CCC1C2)c1ccc(F)cc1 (racemic)
- Activity (Mus musculus [7]): 40%
- ED50 (Mus musculus [4]; CD-1, sc): 2.01 mg/kg
- ED50 (Mus musculus [3]): 0.35 mg/kg

SMILES: Br.Oc1cccc(C23CCC(C2)N(Cc2ccco2)CC3)c1 (racemic)
- ED50 (Mus musculus [1]): 10 mg/kg
- ED50 (Mus musculus [4]; CD-1, sc): 3.7 mg/kg
- ED50 (Mus musculus [3]): 22.7 mg/kg

SMILES: Br.CC(C)=CCN1CCC2(c3cccc(O)c3)CCC1C2 (racemic)
- Activity (Mus musculus [8]): 20%
- inhibition (Mus musculus [2]): inactive
- ED50 (Mus musculus [3]): 25 mg/kg

SMILES: Br.Oc1cccc(C23CCC(C2)N(CC2CC2)CC3)c1 (racemic)
- Activity (Mus musculus [8]): 30%
- inhibition in vivo at 10 mg/kg (Mus musculus [2]): 20%
- ED50 (Mus musculus [3]): 5.44 mg/kg

SMILES: Br.CCCCCN1CCC2(c3cccc(O)c3)CCC1C2 (racemic)
- Activity (Mus musculus [8]): 20%
- ED50 (Mus musculus [4]; CD-1, sc): 4.31 mg/kg
- ED50 (Mus musculus [3]): 8.34 mg/kg

SMILES: Br.CCCCN1CCC2(c3cccc(O)c3)CCC1C2 (racemic)
- Activity (Mus musculus [8]): 30%
- inhibition in vivo at 10 mg/kg (Mus musculus [2]): 40%
- ED50 (Mus musculus [3]): 8.66 mg/kg

SMILES: Br.CCCN1CCC2(c3cccc(O)c3)CCC1C2 (racemic)
- Activity (Mus musculus [8]): 20%
- inhibition (Mus musculus [2]): inactive
- ED50 (Mus musculus [3]): 8.79 mg/kg

SMILES: Br.CCN1CCC2(c3cccc(O)c3)CCC1C2 (racemic)
- Activity (Mus musculus [8]): 30%
- inhibition (Mus musculus [2]): inactive
- inhibition in vivo at 10 mg/kg (Mus musculus [9]): 41%

SMILES: Br.CN1CCC2(c3cccc(O)c3)CCC1C2 (racemic)
- Activity (Mus musculus [8]): 40%
- ED50 (Mus musculus [3]): 10 mg/kg

SMILES: Br.COc1cccc(C23CCC(C2)N(CCc2ccccc2)CC3)c1 (racemic)
- ED50 (Mus musculus [1]): 13 mg/kg
- ED50 (Mus musculus [4]): Active
- ED50 (Mus musculus [3]): 5.99 mg/kg

SMILES: Br.COc1cccc(C23CCC(C2)N(CCCC(=O)c2ccc(F)cc2)CC3)c1 (racemic)
- Activity (Mus musculus [7]): 10%
- ED50 (Mus musculus [4]; CD-1, sc): 3.7 mg/kg
- ED50 (Mus musculus [3]): 0.85 mg/kg

SMILES: Br.CCCCCN1CCC2(c3cccc(OC)c3)CCC1C2 (racemic)
- Activity (Mus musculus [8]): 40%
- inhibition (Mus musculus [2]): inactive
- ED50 (Mus musculus [3]): 5.77 mg/kg

SMILES: Br.CCCCN1CCC2(c3cccc(OC)c3)CCC1C2 (racemic)
- ED50 (Mus musculus [1]): 9.71 mg/kg
- inhibition (Mus musculus [2]): inactive
- ED50 (Mus musculus [3]): 4.87 mg/kg

SMILES: Br.CCCN1CCC2(c3cccc(OC)c3)CCC1C2 (racemic)
- Activity (Mus musculus [8]): 40%
- ED50 (Mus musculus [4]; CD-1, sc): 8.3 mg/kg
- ED50 (Mus musculus [3]): 7.4 mg/kg

SMILES: Br.CCN1CCC2(c3cccc(OC)c3)CCC1C2 (racemic)
- ED50 (Mus musculus [1]): 17.7 mg/kg
- inhibition in vivo at 10 mg/kg (Mus musculus [2]): 10%
- ED50 (Mus musculus [3]): 11.9 mg/kg

SMILES: Br.COc1cccc(C23CCC(C2)N(C)CC3)c1 (racemic)
- Activity (Mus musculus [8]): 10%
- ED50 (Mus musculus [4]; CD-1, sc): 50 mg/kg
- ED50 (Mus musculus [3]): 6.96 mg/kg

SMILES: Br.Cc1ccc(CCN2CCC3(c4cccc(O)c4)CCC2C3)cc1 (racemic)
- ED50 (Mus musculus [1]): 8.54 mg/kg
- ED50 (Mus musculus [4]; CD-1, sc): ≤ 10 mg/kg
- ED50 (Mus musculus [3]): 0.58 mg/kg

SMILES: Br.Oc1ccc(CCN2CCC3(c4cccc(O)c4)CCC2C3)cc1 (racemic)
- ED50 (Mus musculus [1]): 25 mg/kg
- inhibition in vivo at 10 mg/kg (Mus musculus [2]): 20%
- Activity (Mus musculus [10]): Toxic
- ED50 (Mus musculus [3]): 2.08 mg/kg

SMILES: Br.Oc1cccc(C23CCC(C2)N(CCc2cccs2)CC3)c1 (racemic)
- ED50 (Mus musculus [1]): 11 mg/kg
- ED50 (Mus musculus [4]; CD-1, sc): 10 mg/kg
- ED50 (Mus musculus [3]): 0.72 mg/kg

SMILES: Br.CC(=O)Oc1cccc(C23CCC(C2)N(C)CC3)c1 (racemic)
- Activity (Mus musculus [8]): 14%
- ED50 (Mus musculus [4]; CD-1, sc): 16 mg/kg
- ED50 (Mus musculus [3]): 14.1 mg/kg

SMILES: Br.CC(=O)Oc1cccc(C23CCC(C2)N(CCc2ccccc2)CC3)c1 (racemic)
- ED50 (Mus musculus [11]): 35 mg/kg
- ED50 (Mus musculus [1]): 2.82 mg/kg
- inhibition (Mus musculus [2]): inactive
- ED50 (Mus musculus [5]): 15.2 mg/kg
- ED50 (Mus musculus [3]): 1 mg/kg

SMILES: Br.CC(=O)Oc1cccc(C23CCC(C2)N(CCc2cccs2)CC3)c1 (racemic)
- ED50 (Mus musculus [1]): ≤ 3.8 mg/kg
- ED50 (Mus musculus [5]): 64 mg/kg
- ED50 (Mus musculus [3]): 0.95 mg/kg

SMILES: CC(C)=CCN1CC[C@]2(C)c3cc(O)ccc3C[C@H]1[C@H]2C [(+)-PENTAZOCINE]
- ED50 (Mus musculus [1]): 14.6 mg/kg
- ED50 (Mus musculus [4]; CD-1, sc): 13.8 mg/kg
- ED50 (Mus musculus [3]): 2.4 mg/kg

SMILES: CN1CC[C@]23c4c5ccc(O)c4O[C@H]2[C@@H](O)C=C[C@H]3[C@H]1C5 [MORPHINE]
- ED50 (Mus musculus [3]): 0.68 mg/kg

SMILES: C=CCN1CC[C@]23c4c5ccc(O)c4O[C@H]2[C@@H](O)C=C[C@H]3[C@H]1C5 [NALORPHINE]
- ED50 (Mus musculus [4]; CD-1, sc): 0.43 mg/kg
